Assay results published in paper PMC11144404 (Drug Design, Development and Therapy, 2024).

Tests used:
[1] = test system: healthy Chinese volunteers; test: Safety and tolerability; assay type: in vivo, human; details: per treatment period
How it was run: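 12 enrolled healthy Chinese men aged 18–40 y with BMI 19–26 kg/m2. All had normal blood chemistry, haematology, urinalysis, vital signs and hepatitis/HIV serology, and stopped interfering medications 4 weeks before the study. Treatment-emergent adverse events were recorded as events and subjects for each treatment period (multiple-dose monotherapy with each drug, then co-administration). Drug relatedness was assessed.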

[2] = Steady-state plasma pharmacokinetics of henagliflozin alone or with HCTZ; assay type: in vivo, human
[3] = test system: healthy subjects and patients with T2DM; details: cited from earlier work
[4] = 2.5 mg dose group; cited from earlier work
[5] = Steady-state plasma pharmacokinetics of HCTZ alone or with henagliflozin; assay type: in vivo, human

Increase of Css,max by co-administration ([2]; co-administration with HCTZ vs henagliflozin alone) | 90% CI of ratio of geometric means (combination: monotherapy) for AUCτ,ss ([2]; henagliflozin, compared with bioequivalence interval) | Decrease of Css,max by co-administration ([5]; co-administration with henagliflozin vs HCTZ alone) | Structure (SMILES) | All TEAEs, number of subjects ([1]; of 12 subjects) | Diarrhea, number of subjects ([1]; of 12 subjects) | Dizziness, number of subjects ([1]; of 12 subjects) | Eczema, number of subjects ([1]; of 12 subjects) | Subjects reporting TEAEs ([1]; of 12 subjects) | All TEAEs, number of subjects ([1]; of 12 subjects, listed as henagliflozin) | All TEAEs, number of events ([1]; figure in brackets) | Drug-related TEAEs, number of events ([1]; figure in brackets) | Benefit of 20 mg group compared with 5 mg and 10 mg groups (PK/PD) ([3]; 5–20 mg dosing range, healthy subjects and patients with T2DM) | Effect on blood glucose, blood electrolytes, or blood pressure ([3]; healthy people) | Difference in AUC0-24h and Cmax between males and females [4] | Drug-related TEAEs, number of subjects ([1]; of 12 subjects) | Thirst, number of subjects ([1]; of 12 subjects) | 90% CI of ratio of geometric means (combination: monotherapy) for AUCτ,ss ([5]; HCTZ, compared with bioequivalence interval)
24.32% | fell between 0.80 and 1.25 |  | CCOc1ccc(Cc2cc([C@@]34OC[C@@](CO)(O3)[C@@H](O)[C@H](O)[C@H]4O)ccc2Cl)cc1F [Henagliflozin] | 4(4) | 2(2) | 1(1) | 1(1) | 33.3% | 4 | four | all TEAEs were considered to be related to henagliflozin | no significant benefit | no effect | no statistical difference |  |  | 
 |  | 19.41% | NS(=O)(=O)c1cc2c(cc1Cl)NCNS2(=O)=O [HCTZ, Hydrochlorothiazide] | 11 | 2(2) |  | 0(0) | 91.7% |  |  |  |  |  |  | 11 | 10(10) | within the bioequivalence interval of 0.80–1.25
